Assay results: ChEMBL document CHEMBL1144018, “SAR studies of capsazepinoid bronchodilators. Part 2: Chlorination and catechol replacement in the A-ring” (Bioorg Med Chem, 2008)

Organism: Homo sapiens
Test: Bronchorelaxing effect on LTD4-contracted small human lung airways assessed as remaining contraction at 10 uM after 1.5 hrs relative to control
Format: functional
How it was run: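 Human small airways (0.5–1.5 mm diameter) from lung cancer patients, in vitro. Each preparation contracted with 10 nM LTD4 untreated, then again after 1.5 h exposure to 10 µM test compound. Value is the percent of the full LTD4 contraction that remains, given as arithmetic mean ± SEM with n in parentheses.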

| Structure (SMILES) | Activity |
| --- | --- |
| Oc1ccc2c(c1Cl)CCCN(C(=S)NCCc1ccc(Cl)cc1)C2 | 67% |
| Oc1ccc2c(c1Cl)CN(C(=S)NCCc1ccc(Cl)cc1)CCC2 | 46% |
| Oc1cc2c(cc1Cl)CN(C(=S)NCCc1ccc(Cl)cc1)CCC2 | 49% |
| Oc1ccc2c(c1Cl)CCN(C(=S)NCCc1ccc(Cl)cc1)C2 | 69% |
| CS(=O)(=O)Nc1ccc2c(c1)CN(C(=S)NCCc1ccc(Cl)cc1)CC2 | 72% |
| O=C(O)c1cc2c(cc1C(=O)O)CN(C(=S)NCCc1ccc(Cl)cc1)CC2 | 99% |
| Oc1c(O)c(Cl)c2c(c1Cl)CCCN(C(=S)NCCc1ccc(Cl)cc1)C2 | 38% |
| COC(=O)c1cc2c(cc1C(=O)OC)CN(C(=S)NCCc1ccc(Cl)cc1)CC2 | 87% |
| Nc1ccc2c(c1)CCN(C(=S)NCCc1ccc(Cl)cc1)C2 | 62% |
| Oc1cc2c(c(Cl)c1O)CN(C(=S)NCCc1ccc(Cl)cc1)C2 | 65% |
| Oc1cc2c(cc1Cl)CCN(C(=S)NCCc1ccc(Cl)cc1)C2 | 69% |
| Oc1cc2c(c(Cl)c1O)CCN(C(=S)NCCc1ccc(Cl)cc1)C2 | 40% |
| Oc1cc2c(cc1Cl)CCCN(C(=S)NCCc1ccc(Cl)cc1)C2 | 56% |
| CS(=O)(=O)Nc1ccc2c(c1)CCN(C(=S)NCCc1ccc(Cl)cc1)C2 | 75% |
| Oc1c(O)c(Cl)c2c(c1Cl)CCN(C(=S)NCCc1ccc(Cl)cc1)C2 | 14% |
| Oc1ccc2c(c1Cl)CN(C(=S)NCCc1ccc(Cl)cc1)CC2 | 47% |

| Structure (SMILES) | Activity |
| --- | --- |
| Oc1cc2c(c(Cl)c1O)CN(C(=S)NCCc1ccc(Cl)cc1)CCC2 | 63% |
| Oc1c(O)c(Cl)c2c(c1Cl)CCN(C(=S)NCCc1ccc(Cl)cc1)C2Cc1ccccc1 (stereo unspecified) | 84% |
| Oc1c(Cl)cc2c(c1Cl)CN(C(=S)NCCc1ccc(Cl)cc1)CC2 | 57% |
| Oc1c(O)c(Cl)c2c(c1Cl)CCN(C(=S)NCCc1ccc(Cl)cc1)CC2 | 29% |
| N#Cc1cc2c(cc1C#N)CN(C(=S)NCCc1ccc(Cl)cc1)CC2 | 84% |
| Oc1c(O)c(Cl)c2c(c1Cl)CN(C(=S)NCCc1ccc(Cl)cc1)C2 | 31% |
| Nc1ccc2c(c1)CN(C(=S)NCCc1ccc(Cl)cc1)CC2 | 79% |
| Oc1c(Cl)cc2c(c1Cl)CCCN(C(=S)NCCc1ccc(Cl)cc1)C2 | 30% |
| Oc1c(Cl)cc2c(c1Cl)CCN(C(=S)NCCc1ccc(Cl)cc1)C2 | 55% |
| S=C(NCCc1ccc(Cl)cc1)N1CCc2ccccc2C1 | 83% |
| Oc1cc2c(c(Cl)c1O)CCCN(C(=S)NCCc1ccc(Cl)cc1)C2 | 64% |
| CC1c2c(Cl)c(O)c(O)c(Cl)c2CCN1C(=S)NCCc1ccc(Cl)cc1 (stereo unspecified) | 48% |
| CC1Cc2c(Cl)c(O)c(O)c(Cl)c2CN1C(=S)NCCc1ccc(Cl)cc1 (stereo unspecified) | 31% |
| Oc1cc2c(cc1Cl)CN(C(=S)NCCc1ccc(Cl)cc1)CC2 | 73% |
| Oc1cc2c(c(Cl)c1O)CN(C(=S)NCCc1ccc(Cl)cc1)CC2 | 49% |
